Measurements taken from ChEMBL document CHEMBL2177027, “Exploring the directionality of 5-substitutions in a new series of 5-alkylaminopyrazolo[4,3-e]1,2,4-triazolo[1,5-c]pyrimidine as a strategy to design novel human a(3) adenosine receptor antagonists” (J Med Chem, 2012).

Assays:
Adenosine receptor A1 = biological target: T1, Adenosine receptor A1 (Homo sapiens, UniProt P30542); test: Displacement of [3H]CCPA from human adenosine A1 receptor expressed in CHO cell membrane; assay type: cell membranes
T1 sequence (P30542 whole entry): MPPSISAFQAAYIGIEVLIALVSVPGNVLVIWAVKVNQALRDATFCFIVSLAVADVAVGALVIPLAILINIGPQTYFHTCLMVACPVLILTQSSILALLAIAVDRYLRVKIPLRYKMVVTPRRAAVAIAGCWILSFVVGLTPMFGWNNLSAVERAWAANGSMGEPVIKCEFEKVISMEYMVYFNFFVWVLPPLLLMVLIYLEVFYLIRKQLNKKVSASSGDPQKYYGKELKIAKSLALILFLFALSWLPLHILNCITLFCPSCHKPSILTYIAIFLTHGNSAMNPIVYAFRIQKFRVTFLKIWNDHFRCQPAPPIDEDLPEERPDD
Summary of the method: (§1)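 CHO cells stably transfected with the human receptor subtype. Membranes were prepared by a 1000g spin to clear fragments and nuclei, then pelleted from the supernatant at 100 000g. Pellet was resuspended in the respective binding buffer, frozen in liquid nitrogen and stored until radioligand competition binding.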

[1] = Selectivity ratio of Ki for human adenosine A2A receptor expressed in CHO cell membrane to Ki for human adenosine A3 receptor expressed in CHO cell membrane; assay type: cell-based
Adenosine receptor A2a = Adenosine receptor A2a (Homo sapiens, UniProt P29274); test: Displacement of [3H]NECA from human adenosine A2A receptor expressed in CHO cell membrane; assay type: cell membranes; summary of the method: as §1
[2] = biological target: Adenosine receptors; A1 & A3 (Homo sapiens) (UniProt P30542+P0DMS8); test: Selectivity ratio of Ki for human adenosine A1 receptor expressed in CHO cell membrane to Ki for human adenosine A3 receptor expressed in CHO cell membrane; assay type: cell-based
Adenosine receptor A2b = biological target: T2, Adenosine receptor A2b (Homo sapiens, UniProt P29275); test: Antagonist activity at human adenosine A2B receptor expressed in CHO cells assessed as NECA-induced adenylate cyclase activity; assay type: functional, cell-based
T2 sequence (P29275 whole entry): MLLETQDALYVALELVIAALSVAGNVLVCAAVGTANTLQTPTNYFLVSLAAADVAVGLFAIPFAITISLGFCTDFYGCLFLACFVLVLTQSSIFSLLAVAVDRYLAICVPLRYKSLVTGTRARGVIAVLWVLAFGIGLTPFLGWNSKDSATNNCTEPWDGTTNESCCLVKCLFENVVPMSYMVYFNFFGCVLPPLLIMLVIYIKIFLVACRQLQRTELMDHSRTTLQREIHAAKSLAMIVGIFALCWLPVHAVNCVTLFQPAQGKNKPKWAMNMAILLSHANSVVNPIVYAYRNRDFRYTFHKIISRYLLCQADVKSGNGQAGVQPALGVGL
Summary of the method: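 Membranes from stably transfected CHO cells made with a single high-speed spin of the homogenate. Incubated 20 min with about 150 000 cpm [α-³²P]ATP in mixture lacking EDTA and NaCl. IC50 taken from concentration-dependent inhibition of NECA-stimulated adenylyl cyclase using Hill equation.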

[3] = Selectivity ratio of Ki for human adenosine A1 receptor expressed in CHO cell membrane to Ki for human adenosine A2A receptor expressed in CHO cell membrane; assay type: cell-based
Adenosine receptor A3 = biological target: T3, Adenosine receptor A3 (Homo sapiens, UniProt P0DMS8); test: Displacement of [3H]NECA from human adenosine A3 receptor expressed in CHO cell membrane; assay type: cell membranes; summary of the method: as §1
T3 sequence (P0DMS8 whole entry): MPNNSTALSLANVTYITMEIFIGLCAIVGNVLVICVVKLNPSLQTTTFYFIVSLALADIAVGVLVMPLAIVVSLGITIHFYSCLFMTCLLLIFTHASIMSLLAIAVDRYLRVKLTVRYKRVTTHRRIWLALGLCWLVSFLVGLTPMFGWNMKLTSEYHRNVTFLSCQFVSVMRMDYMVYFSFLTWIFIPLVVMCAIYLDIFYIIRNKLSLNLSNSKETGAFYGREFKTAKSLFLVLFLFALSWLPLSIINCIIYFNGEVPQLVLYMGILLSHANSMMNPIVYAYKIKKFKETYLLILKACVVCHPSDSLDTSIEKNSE

Sequence of Adenosine receptor A2a (P29274 whole entry): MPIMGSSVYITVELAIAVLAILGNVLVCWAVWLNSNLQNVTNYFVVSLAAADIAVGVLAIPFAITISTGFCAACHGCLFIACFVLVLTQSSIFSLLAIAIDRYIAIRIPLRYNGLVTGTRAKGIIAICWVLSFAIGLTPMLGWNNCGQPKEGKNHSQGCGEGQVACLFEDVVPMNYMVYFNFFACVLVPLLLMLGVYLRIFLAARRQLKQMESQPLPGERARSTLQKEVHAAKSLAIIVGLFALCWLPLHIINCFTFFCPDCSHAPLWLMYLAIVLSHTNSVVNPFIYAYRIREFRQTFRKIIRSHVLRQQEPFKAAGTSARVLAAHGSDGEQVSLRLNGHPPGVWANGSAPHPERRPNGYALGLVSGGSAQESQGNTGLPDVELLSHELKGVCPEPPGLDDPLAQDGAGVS

SMILES | Ki (Adenosine receptor A1) | Ratio Ki [1] | Ki (Adenosine receptor A2a) | Ratio Ki [2] | Ki (Adenosine receptor A2b) | Ratio Ki [3] | Ki (Adenosine receptor A3)
COc1ccc(CNc2nc3nn(C)cc3c3nc(-c4ccco4)nn23)cc1OC | 2.72 µM | 3.04 | 0.0641 µM | 129 | > 3 µM | 42.3 | 0.0211 µM
Cn1cc2c(nc(NCCO)n3nc(-c4ccco4)nc23)n1 | 0.649 µM | 0.51 | 0.157 µM | 2.1 | 7.47 µM | 4.13 | 0.309 µM
CCN(CC)c1nc2nn(C)cc2c2nc(-c3ccco3)nn12 | 1.45 µM | 8.29 | 0.798 µM | 15.1 | > 10 µM | 1.82 | 0.0963 µM
CCC(C)Nc1nc2nn(C)cc2c2nc(-c3ccco3)nn12 (racemic) | 0.131 µM | 47.4 | 0.248 µM | 25 | 3.86 µM | 0.53 | 0.00523 µM
Cn1cc2c(nc(NCc3ccc(Cl)cc3)n3nc(-c4ccco4)nc23)n1 | 0.322 µM | 37.9 | 0.0754 µM | 162 | 2.62 µM | 4.27 | 0.00199 µM
Cn1cc2c(nc(N3CCOCC3)n3nc(-c4ccco4)nc23)n1 | 2.42 µM | 3.25 | 1.67 µM | 4.71 | > 10 µM | 1.45 | 0.514 µM
CCN(CCO)c1nc2nn(C)cc2c2nc(-c3ccco3)nn12 | 15 µM | 4.73 | 6.43 µM | 11 | > 10 µM | 2.33 | 1.36 µM
Cn1cc2c(nc(NCc3ccc(F)cc3)n3nc(-c4ccco4)nc23)n1 | 0.823 µM | 17.8 | 0.0875 µM | 167 | 3.18 µM | 9.41 | 0.00493 µM
Cc1ccc(CNc2nc3nn(C)cc3c3nc(-c4ccco4)nn23)cc1 | 0.538 µM | 109 | 0.117 µM | 503 | 3.94 µM | 4.6 | 0.00107 µM
Cn1cc2c(nc(NC3CCCCC3)n3nc(-c4ccco4)nc23)n1 | 0.166 µM | 27.2 | 0.233 µM | 19.4 | 6.32 µM | 0.71 | 0.00857 µM
CCCCCNc1nc2nn(C)cc2c2nc(-c3ccco3)nn12 | 0.481 µM | 11.5 | 0.168 µM | 32.9 | 3.98 µM | 2.86 | 0.0146 µM
CCCCCC(C)Nc1nc2nn(C)cc2c2nc(-c3ccco3)nn12 (stereo unspecified) | 0.248 µM | 51.7 | 0.446 µM | 28.8 | 7.66 µM | 0.56 | 0.00862 µM
CCCCN(C)c1nc2nn(C)cc2c2nc(-c3ccco3)nn12 | 1.06 µM | 37.6 | 1.38 µM | 28.9 | > 10 µM | 0.77 | 0.0367 µM
Cn1cc2c(nc(NC3CCCCCCC3)n3nc(-c4ccco4)nc23)n1 | 0.484 µM | 18 | 0.279 µM | 31.2 | > 10 µM | 1.73 | 0.0155 µM
Cn1cc2c(n1)[nH]c(=O)n1nc(-c3ccco3)nc21 | > 30 µM | > 5.68 | > 30 µM | > 5.68 | > 10 µM |  | 5.28 µM
COc1nc2nn(C)cc2c2nc(-c3ccco3)nn12 | > 30 µM | > 36.5 | > 30 µM | > 36.5 | > 10 µM |  | 0.822 µM
Cn1cc2c(nc(NC34CC5CC(CC(C5)C3)C4)n3nc(-c4ccco4)nc23)n1 | 3.31 µM | > 794 | > 30 µM | 87.6 | > 10 µM |  | 0.0378 µM
